# Test results from ChEMBL document CHEMBL4043283, “Discovery and Preclinical Development of IIIM-290, an Orally Active Potent Cyclin-Dependent Kinase Inhibitor” (J Med Chem, 2018).
# Tests used:
# MIA PaCa-2 [1] = experiment: Growth inhibition of human MIAPaCa2 cells at 10 uM after 48 hrs by MTT assay relative to control; format: functional; conditions: MIA PaCa-2, 48 h, read-out: GI
# Summary of the method: (§1)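 Single-concentration primary screen at 10 μM by MTT assay. Cells were NCI-sourced cancer lines grown in appropriate medium at 37 °C, 95% humidity, 5% CO2. Growth inhibition is expressed relative to control.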
# HL-60 [2] = experiment: Growth inhibition of human HL60 cells after 48 hrs by MTT assay; format: functional; conditions: HL-60, 48 h
# Summary of the method: (§2)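 Cancer cell lines sourced from the National Cancer Institute (USA). Cells kept in appropriate growth medium at 37 °C, 95% humidity, 5% CO2. Antiproliferation read by tetrazolium (MTT) assay. GI50 values were determined only for compounds selected after an initial single-concentration screen.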
# Caco-2 [3] = experiment: Growth inhibition of human Caco2 cells at 10 uM after 48 hrs by MTT assay relative to control; format: functional; conditions: Caco-2, 48 h, read-out: GI; summary of the method: as §1
# MCF7 [4] = experiment: Growth inhibition of human MCF7 cells at 10 uM after 48 hrs by MTT assay relative to control; format: functional; conditions: MCF7, 48 h, read-out: GI; summary of the method: as §1
# Caco-2 [5] = experiment: Growth inhibition of human Caco2 cells after 48 hrs by MTT assay; format: functional; conditions: Caco-2, 48 h; summary of the method: as §2
# MIA PaCa-2 [6] = experiment: Growth inhibition of human MIAPaCa2 cells after 48 hrs by MTT assay; format: functional; conditions: MIA PaCa-2, 48 h; summary of the method: as §2
# PC-3 [7] = experiment: Growth inhibition of human PC3 cells after 48 hrs by MTT assay; format: functional; conditions: PC-3, 48 h; summary of the method: as §2
# MCF7 [8] = experiment: Growth inhibition of human MCF7 cells after 48 hrs by MTT assay; format: functional; conditions: MCF7, 48 h; summary of the method: as §2
# HL-60 [9] = experiment: Growth inhibition of human HL60 cells at 10 uM after 48 hrs by MTT assay relative to control; format: functional; conditions: HL-60, 48 h, read-out: GI; summary of the method: as §1
# PC-3 [10] = experiment: Growth inhibition of human PC3 cells at 10 uM after 48 hrs by MTT assay relative to control; format: functional; conditions: PC-3, 48 h, read-out: GI; summary of the method: as §1
# [11] = biological target: CDK9/cyclin T1 (Homo sapiens) (UniProt O60563+P50750); experiment: Inhibition of CDK9/cyclin T1 (unknown origin) at 0.5 uM using YSPTSPSYSPTSPSYSPTSPKKK as substrate after 30 mins in presence of [33P]-gamma-ATP by filter binding assay relative to control; format: protein-complex assay
# [12] = biological target: CDK2/Cyclin A2 (Homo sapiens) (UniProt P24941+P20248); experiment: Inhibition of CDK2/cyclin A (unknown origin) at 0.5 uM using histone H1 as substrate after 30 mins in presence of [33P]-gamma-ATP by filter binding assay relative to control; format: protein-complex assay
# CDK9/cyclin T1 = CDK9/cyclin T1 (Homo sapiens, UniProt P50750); experiment: Inhibition of CDK9/cyclin T1 (unknown origin) using YSPTSPSYSPTSPSYSPTSPKKK as substrate after 30 mins in presence of [33P]-gamma-ATP by filter binding assay; format: protein-complex assay
# Sequence of CDK9/cyclin T1 (O60563 whole entry): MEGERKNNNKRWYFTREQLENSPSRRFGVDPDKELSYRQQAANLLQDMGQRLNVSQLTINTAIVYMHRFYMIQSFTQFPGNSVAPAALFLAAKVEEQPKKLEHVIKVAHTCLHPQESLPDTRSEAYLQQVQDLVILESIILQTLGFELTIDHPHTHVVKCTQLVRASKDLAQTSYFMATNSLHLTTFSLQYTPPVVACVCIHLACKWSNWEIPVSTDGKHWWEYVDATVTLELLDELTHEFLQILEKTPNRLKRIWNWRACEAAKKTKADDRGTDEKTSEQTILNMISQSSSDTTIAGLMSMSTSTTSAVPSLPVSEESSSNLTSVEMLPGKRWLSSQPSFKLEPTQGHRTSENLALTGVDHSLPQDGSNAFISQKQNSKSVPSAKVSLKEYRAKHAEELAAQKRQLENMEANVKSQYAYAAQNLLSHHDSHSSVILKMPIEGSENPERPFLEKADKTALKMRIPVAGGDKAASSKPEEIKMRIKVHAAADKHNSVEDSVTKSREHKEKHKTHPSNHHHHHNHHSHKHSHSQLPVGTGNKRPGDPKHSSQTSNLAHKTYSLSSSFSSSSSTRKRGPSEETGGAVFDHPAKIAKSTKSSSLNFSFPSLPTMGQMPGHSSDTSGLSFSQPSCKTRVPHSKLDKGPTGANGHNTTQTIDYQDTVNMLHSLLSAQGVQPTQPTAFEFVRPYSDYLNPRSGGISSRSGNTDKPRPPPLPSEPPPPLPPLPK
# Sequence of CDK9/cyclin T1 (P50750 whole entry): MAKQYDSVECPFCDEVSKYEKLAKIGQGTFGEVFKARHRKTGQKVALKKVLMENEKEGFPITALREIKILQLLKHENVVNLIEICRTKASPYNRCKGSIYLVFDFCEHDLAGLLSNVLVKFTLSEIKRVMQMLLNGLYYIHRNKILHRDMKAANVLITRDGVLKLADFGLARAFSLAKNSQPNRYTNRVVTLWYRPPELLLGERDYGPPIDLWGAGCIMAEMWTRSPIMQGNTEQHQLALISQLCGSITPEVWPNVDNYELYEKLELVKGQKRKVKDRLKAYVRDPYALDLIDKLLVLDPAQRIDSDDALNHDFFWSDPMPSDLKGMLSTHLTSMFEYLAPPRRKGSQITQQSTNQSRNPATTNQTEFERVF
# CDK2/Cyclin A2 = CDK2/Cyclin A2 (Homo sapiens, UniProt P24941); experiment: Inhibition of CDK2/cyclin A (unknown origin) using histone H1 as substrate after 30 mins in presence of [33P]-gamma-ATP by filter binding assay; format: protein-complex assay
GI50 (HL-60 [2]) [µM],GI50 (Caco-2 [5]) [µM],GI50 (MIA PaCa-2 [6]) [µM],GI50 (PC-3 [7]) [µM],GI50 (MCF7 [8]) [µM],inhibition [11] [%],inhibition [12] [%],IC50 (CDK9/cyclin T1) [µM],IC50 (CDK2/Cyclin A2) [µM],SMILES,inhibition of growth at 10 µM (MIA PaCa-2 [1]) [%],inhibition of growth at 10 µM (Caco-2 [3]) [%],inhibition of growth at 10 µM (MCF7 [4]) [%],inhibition of growth at 10 µM (HL-60 [9]) [%],inhibition of growth at 10 µM (PC-3 [10]) [%]
10,25,19,19,28,–,–,–,–,Cc1cc(=O)c2c(O)cc(O)c([C@H]3CCN(C)C[C@H]3O)c2o1 [ROHITUKINE],2,12,15,83,33
8,8,2,7,3,88,53,0.029,0.466,CN1CC[C@H](c2c(O)cc(O)c3c(=O)cc(/C=C/c4cccc(F)c4)oc23)[C@H](O)C1,67,61,83,60,67
4,4,4,> 100,5,80,43,0.35,1.8,CN1CC[C@H](c2c(O)cc(O)c3c(=O)cc(/C=C/c4c5ccccc5cc5ccccc45)oc23)[C@H](O)C1,77,44,78,78,75
8,7,3,20,8,60,9,0.26,1.52,CN1CC[C@H](c2c(O)cc(O)c3c(=O)cc(/C=C/c4ccccc4F)oc23)[C@H](O)C1,60,68,62,62,25
1,3.7,2,58,31,66,5.2,0.066,0.925,CN1CC[C@H](c2c(O)cc(O)c3c(=O)cc(/C=C/c4ccccc4)oc23)[C@H](O)C1,87,72,8,91,10
–,–,–,–,–,0,0,–,–,Cc1oc2c([C@H]3CCN(C)C[C@H]3O)c(O)cc(O)c2c(=O)c1C(O)c1ccc(Cl)cc1 (stereo partly specified),15,3,6,2,41
–,–,–,–,–,8,7,–,–,Cc1cc(=O)c2c(O)cc(OC/C=C/c3ccccc3)c([C@H]3CCN(C)C[C@H]3O)c2o1,11,9,7,21,18
–,–,–,–,–,2,2,–,–,Cc1oc2c([C@H]3CCN(C)C[C@H]3O)c(O)cc(O)c2c(=O)c1C(O)c1ccc(F)c(Br)c1 (stereo partly specified),9,6,14,25,72
–,–,–,–,–,0,0,–,–,Cc1oc2c([C@H]3CCN(C)C[C@H]3O)c(O)cc(O)c2c(=O)c1C(O)c1c(Cl)cccc1Cl (stereo partly specified),0,24,33,14,0

# Second part, the molecule before the results:
SMILES,GI50 (HL-60 [2]) [µM],GI50 (Caco-2 [5]) [µM],GI50 (MIA PaCa-2 [6]) [µM],GI50 (PC-3 [7]) [µM],GI50 (MCF7 [8]) [µM],inhibition [11] [%],inhibition [12] [%],IC50 (CDK9/cyclin T1) [µM],IC50 (CDK2/Cyclin A2) [µM],inhibition of growth at 10 µM (MIA PaCa-2 [1]) [%],inhibition of growth at 10 µM (Caco-2 [3]) [%],inhibition of growth at 10 µM (MCF7 [4]) [%],inhibition of growth at 10 µM (HL-60 [9]) [%],inhibition of growth at 10 µM (PC-3 [10]) [%]
CCCCCCCCCC/C=C/c1c(C)oc2c([C@H]3CCN(C)C[C@H]3O)c(O)cc(O)c2c1=O,–,–,–,–,–,11,5,–,–,4,10,7,9,0
Cc1cc(=O)c2c(O)cc(OCc3ccccc3Br)c([C@H]3CCN(C)C[C@H]3O)c2o1,–,–,–,–,–,0,6,–,–,30,35,45,3,32
Cc1cc(=O)c2c(O)c(CN3CCCC3C(=O)O)c(O)c([C@H]3CCN(C)C[C@H]3O)c2o1 (stereo partly specified),–,–,–,–,–,0,17,–,–,10,30,21,16,0
Cc1cc(=O)c2c(O)cc(OCc3ccc(Br)cc3)c([C@H]3CCN(C)C[C@H]3O)c2o1,–,–,–,–,–,0,0,–,–,13,13,14,27,17
Cc1oc2c([C@H]3CCN(C)C[C@H]3O)c(O)cc(O)c2c(=O)c1C(O)c1cccc(Cl)c1Cl (stereo partly specified),–,–,–,–,–,0,0,–,–,2,3,7,12,20
Cc1cc(=O)c2c(O)cc(OCc3ccco3)c([C@H]3CCN(C)C[C@H]3O)c2o1,–,–,–,–,–,8,7,–,–,7,17,6,32,14
Cc1cc(=O)c2c(O)c(CN3CC(O)CC3C(=O)O)c(O)c([C@H]3CCN(C)C[C@H]3O)c2o1 (stereo partly specified),–,–,–,–,–,8,10,–,–,23,19,25,28,0
Cc1cc(=O)c2c(O)c(CN(C(C)C)C(C)C)c(O)c([C@H]3CCN(C)C[C@H]3O)c2o1,–,–,–,–,–,12,1,–,–,11,22,33,21,0
Cc1cc(=O)c2c(O)c(CN3CCC(N4CCCCC4)CC3)c(O)c([C@H]3CCN(C)C[C@H]3O)c2o1,–,–,–,–,–,5,10,–,–,23,31,25,34,17
Cc1cc(=O)c2c(O)c(CN(C)CC(=O)O)c(O)c([C@H]3CCN(C)C[C@H]3O)c2o1,–,–,–,–,–,0,0,–,–,16,18,27,23,20
Cc1cc(=O)c2c(O)c(CN3CCCC3CO)c(O)c([C@H]3CCN(C)C[C@H]3O)c2o1 (stereo partly specified),–,–,–,–,–,5,0,–,–,13,19,22,33,15
